Data reported in ChEMBL document CHEMBL1125285, “Gastrin releasing peptide antagonists with improved potency and stability” (J Med Chem, 1991).
Non-standard residues stand in square brackets, D forms with d. Residues, ends and D or L forms follow the SMILES beside them. *: point of attachment. NHCH(iBu)2 = CC(C)CC(CC(C)C)N*; X1 = CC(C)CCOC[C@H](CC(C)C)N*; X11 = CCCCC[C@@H](CC(C)C)N*; Leu(ol) = CC(C)C[C@H](N)CO; X10 = CCCOC[C@H](CC(C)C)N*; X4 = CCCCCC[C@H](CC(C)C)N*; X12 = CCCC[C@H](CC(C)C)N*; X8 = CCCC[C@@H](CC(C)C)N*; X5 = CCOC[C@H](CC(C)C)N*; X9 = CCC[C@@H](CC(C)C)N*; X3 = COC[C@H](CC(C)C)N*; X6 = CCC[C@H](CC(C)C)N*; X2 = CCCCC(CCCC)N*

Tests used:
[1] = target: Gastrin-releasing peptide receptor (Mus musculus, UniProt P21729); assay: Inhibition against Swiss 3T3 murine fibroblast cells.; format: functional, cell-based
Summary of the method: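 Competitive binding on confluent Swiss 3T3 monolayers grown in DMEM with 10% FBS and 2 mM glutamine. [3H-Phe15]GRP-15-27 amide used at 2 nM final, at 15 °C for 1–2 h. Nonspecific binding defined with excess unlabeled GRP. Run in triplicate in at least two trials; mean IC50 reported.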

[2] = Compound was evaluated for mitogenic stimulation against Swiss 3T3 murine fibroblast cells.; format: functional, cell-based, Mus musculus
Summary of the method: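 Confluent Swiss 3T3 monolayers held in serum-free DMEM for 48 h, then peptide and 23 nM [3H]thymidine added. After 48 h more, cells detached with trypsin/5 mM EDTA and filter-harvested to measure [3H]thymidine uptake. EC50 is the mean of at least two independent experiments.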

Gastrin-releasing peptide receptor, sequence (P21729 whole entry): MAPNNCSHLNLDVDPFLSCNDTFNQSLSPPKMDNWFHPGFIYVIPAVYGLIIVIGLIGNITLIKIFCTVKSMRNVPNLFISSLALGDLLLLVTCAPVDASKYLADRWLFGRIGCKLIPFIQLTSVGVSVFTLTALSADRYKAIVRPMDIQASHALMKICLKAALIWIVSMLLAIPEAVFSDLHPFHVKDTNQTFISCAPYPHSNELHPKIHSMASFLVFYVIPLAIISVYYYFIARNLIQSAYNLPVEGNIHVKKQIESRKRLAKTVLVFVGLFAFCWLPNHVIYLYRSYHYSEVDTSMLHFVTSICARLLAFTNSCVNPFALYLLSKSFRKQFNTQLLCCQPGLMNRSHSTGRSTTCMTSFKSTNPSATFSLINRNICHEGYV

| Compound | IC50 [1] [nM] | EC50 [2] [nM] |
| --- | --- | --- |
| CCOC[C@H](CC(C)C)NC(=O)[C@H](Cc1c[nH]cn1)NC(=O)[C@@H](C)NC(=O)[C@@H](NC(=O)[C@H](C)NC(=O)[C@H](Cc1c[nH]c2ccccc12)NC(=O)[C@H](Cc1c[nH]cn1)NC(C)=O)C(C)C | 5 | – |
| CCOC[C@H](CC(C)C)NC(=O)[C@H](Cc1c[nH]cn1)NC(=O)[C@H](C)NC(=O)[C@@H](NC(=O)[C@H](C)NC(=O)[C@H](Cc1c[nH]c2ccccc12)NC(=O)[C@H](Cc1c[nH]cn1)NC(C)=O)C(C)C | 410 | – |
| CSCC[C@H](NC(=O)[C@H](CC(C)C)NC(=O)[C@H](Cc1c[nH]cn1)NC(=O)[C@@H](C)NC(=O)[C@@H](NC(=O)[C@H](C)NC(=O)[C@H](Cc1c[nH]c2ccccc12)NC(=O)[C@H](Cc1c[nH]cn1)NC(C)=O)C(C)C)C(N)=O | 3.2 | 0.2 |
| CSCC[C@H](NC(=O)[C@H](CC(C)C)NC(=O)[C@H](Cc1c[nH]cn1)NC(=O)CNC(=O)[C@@H](NC(=O)[C@H](C)NC(=O)[C@H](Cc1c[nH]c2ccccc12)NC(=O)[C@H](Cc1c[nH]cn1)NC(C)=O)C(C)C)C(N)=O | 1.8 | 0.2 |
| CSCC[C@H](NC(=O)[C@H](CC(C)C)NC(=O)[C@H](Cc1c[nH]cn1)NC(=O)[C@H](C)NC(=O)[C@@H](NC(=O)[C@H](C)NC(=O)[C@H](Cc1c[nH]c2ccccc12)NC(=O)[C@H](Cc1c[nH]cn1)NC(C)=O)C(C)C)C(N)=O | 180 | 20 |
| CSCC[C@H](NC(=O)[C@H](CC(C)C)NC(=O)[C@H](Cc1c[nH]cn1)NC(=O)CNC(=O)[C@@H](NC(=O)[C@H](C)NC(=O)[C@H](Cc1c[nH]c2ccccc12)NC(=O)[C@H](Cc1c[nH]cn1)NC(=O)C(C)(C)C)C(C)C)C(N)=O | 4.1 | 0.2 |
| CC(=O)N[C@@H](Cc1c[nH]cn1)C(=O)N[C@@H](Cc1c[nH]c2ccccc12)C(=O)N[C@@H](C)C(=O)N[C@H](C(=O)NCC(=O)N[C@@H](Cc1c[nH]cn1)C(=O)N[C@H](COCCC(C)C)CC(C)C)C(C)C (Ac-HWAVGH-X1) | 11 | – |
| CCCCC(CCCC)NC(=O)[C@H](Cc1cnc[nH]1)NC(=O)CNC(=O)[C@@H](NC(=O)[C@H](C)NC(=O)[C@H](Cc1c[nH]c2ccccc12)NC(=O)[C@H](Cc1cnc[nH]1)NC(C)=O)C(C)C (Ac-HWAVGH-X2) | 3.3 | – |
| COC[C@H](CC(C)C)NC(=O)[C@H](Cc1c[nH]cn1)NC(=O)CNC(=O)[C@@H](NC(=O)[C@H](C)NC(=O)[C@H](Cc1c[nH]c2ccccc12)NC(=O)[C@H](Cc1c[nH]cn1)NC(C)=O)C(C)C (Ac-HWAVGH-X3) | 8.3 | – |
| CCCCCC[C@H](CC(C)C)NC(=O)[C@H](Cc1c[nH]cn1)NC(=O)CNC(=O)[C@@H](NC(=O)[C@H](C)NC(=O)[C@H](Cc1c[nH]c2ccccc12)NC(=O)[C@H](Cc1c[nH]cn1)NC(C)=O)C(C)C (Ac-HWAVGH-X4) | 2.8 | – |
| CCOC[C@H](CC(C)C)NC(=O)[C@H](Cc1c[nH]cn1)NC(=O)CNC(=O)[C@@H](NC(=O)[C@H](C)NC(=O)[C@H](Cc1c[nH]c2ccccc12)NC(=O)[C@H](Cc1c[nH]cn1)NC(C)=O)C(C)C (Ac-HWAVGH-X5) | 6.2 | – |
| CCC[C@H](CC(C)C)NC(=O)[C@H](Cc1cnc[nH]1)NC(=O)CNC(=O)[C@@H](NC(=O)[C@H](C)NC(=O)[C@H](Cc1c[nH]c2ccccc12)NC(=O)[C@H](Cc1cnc[nH]1)NC(C)=O)C(C)C (Ac-HWAVGH-X6) | 2.6 | – |
| CCCC[C@@H](CC(C)C)NC(=O)[C@H](Cc1c[nH]cn1)NC(=O)CNC(=O)[C@@H](NC(=O)[C@H](C)NC(=O)[C@H](Cc1c[nH]c2ccccc12)NC(=O)[C@H](Cc1c[nH]cn1)NC(C)=O)C(C)C (Ac-HWAVGH-X8) | 2.4 | – |
| CCC[C@@H](CC(C)C)NC(=O)[C@H](Cc1c[nH]cn1)NC(=O)CNC(=O)[C@@H](NC(=O)[C@H](C)NC(=O)[C@H](Cc1c[nH]c2ccccc12)NC(=O)[C@H](Cc1c[nH]cn1)NC(C)=O)C(C)C (Ac-HWAVGH-X9) | 4.9 | – |
| CCCOC[C@H](CC(C)C)NC(=O)[C@H](Cc1c[nH]cn1)NC(=O)CNC(=O)[C@@H](NC(=O)[C@H](C)NC(=O)[C@H](Cc1c[nH]c2ccccc12)NC(=O)[C@H](Cc1c[nH]cn1)NC(C)=O)C(C)C (Ac-HWAVGH-X10) | 3.2 | – |
| CCCCC[C@@H](CC(C)C)NC(=O)[C@H](Cc1c[nH]cn1)NC(=O)CNC(=O)[C@@H](NC(=O)[C@H](C)NC(=O)[C@H](Cc1c[nH]c2ccccc12)NC(=O)[C@H](Cc1c[nH]cn1)NC(C)=O)C(C)C (Ac-HWAVGH-X11) | 11 | – |
| CCCC[C@H](CC(C)C)NC(=O)[C@H](Cc1cnc[nH]1)NC(=O)CNC(=O)[C@@H](NC(=O)[C@H](C)NC(=O)[C@H](Cc1c[nH]c2ccccc12)NC(=O)[C@H](Cc1cnc[nH]1)NC(C)=O)C(C)C (Ac-HWAVGH-X12) | 1.4 | – |
| CC(=O)N[C@@H](Cc1c[nH]cn1)C(=O)N[C@@H](Cc1c[nH]c2ccccc12)C(=O)N[C@@H](C)C(=O)N[C@H](C(=O)NCC(=O)N[C@@H](Cc1c[nH]cn1)C(=O)NC(CC(C)C)CC(C)C)C(C)C (Ac-HWAVGH-{NHCH(iBu)2}) | 1.2 | – |
| CC(=O)N[C@@H](Cc1c[nH]cn1)C(=O)N[C@@H](Cc1c[nH]c2ccccc12)C(=O)N[C@@H](C)C(=O)N[C@H](C(=O)NCC(=O)N[C@@H](Cc1c[nH]cn1)C(=O)N[C@H](CO)CC(C)C)C(C)C (Ac-HWAVGH[Leu(ol)]) | 81 | – |
